What all share (format): functional
For test [1], the system named is MCF7. In words: Growth inhibition of human MCF7 cells at 50 uM after 48 hrs by sulpharhodamine B assay. The conditions noted are these: MCF7, 48 h, read-out: GI. The method, boiled down:
(§1)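 This is the SRB protein-stain assay on adherent cells in RPMI-1640/MEM with 10% FCS. Each compound in DMSO (vehicle <0.2%) was applied at a single fixed concentration for 48 h. Cells were fixed with TCA and stained with SRB, and the dye was solubilised in Tris and read at 570/620 nm. Percent growth inhibition is relative to vehicle-treated controls, reported as mean ± SD of three experiments run in triplicate.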

The test system of test [2] is THP-1. In words: Growth inhibition of human THP1 cells at 30 uM after 48 hrs by sulpharhodamine B assay. The following applies: THP-1, 48 h, read-out: GI. The method, boiled down:
(§2)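 Cells grown in RPMI-1640/MEM with 10% FCS, penicillin/streptomycin, 37 °C, 5% CO2. Seeded in 96-well plates, allowed to adhere overnight, then exposed 48 h to analogs in DMSO (vehicle <0.2% in controls). TCA-fixed, stained with 0.4% SRB in 1% acetic acid, dye solubilized in 10 mM Tris base, OD 570 nm (ref 620 nm). Mean ± SD of three experiments run in triplicate.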

The test system of test [3] is PC-3. The test can be described thus: Growth inhibition of human PC3 cells at 30 uM after 48 hrs by sulpharhodamine B assay. The following applies: PC-3, 48 h, read-out: GI. The method, boiled down: as §2
For test [4], the system named is A549. The test can be described thus: Growth inhibition of human A549 cells at 30 uM after 48 hrs by sulpharhodamine B assay. The following applies: A549, 48 h, read-out: GI. The method, boiled down: as §1
The subject of test [5] is HeLa. The test can be described thus: Growth inhibition of human HeLa cells at 30 uM after 48 hrs by sulpharhodamine B assay. The conditions noted are these: read-out: GI. A digest of the protocol: as §1
The test system of test [6] is HeLa. In words: Growth inhibition of human HeLa cells at 50 uM after 48 hrs by sulpharhodamine B assay. The conditions noted are these: read-out: GI. The method, boiled down:
as §1

The subject of test [7] is OVCAR-5. In words: Growth inhibition of human OVCAR5 cells at 30 uM after 48 hrs by sulpharhodamine B assay. The following applies: OVCAR-5, 48 h, read-out: GI. A digest of the protocol: as §1
For test [8], the system named is PC-3. In words: Growth inhibition of human PC3 cells at 50 uM after 48 hrs by sulpharhodamine B assay. The conditions noted are these: PC-3, 48 h, read-out: GI. The method, boiled down:
as §2

For test [9], the system named is OVCAR-5. In words: Growth inhibition of human OVCAR5 cells at 50 uM after 48 hrs by sulpharhodamine B assay. The conditions noted are these: OVCAR-5, 48 h, read-out: GI. A digest of the protocol:
as §1

Test [10] relates to IMR-32. In words: Growth inhibition of human IMR32 cells at 30 uM after 48 hrs by sulpharhodamine B assay. The following applies: IMR-32, 48 h, read-out: GI. The method, boiled down:
as §1

Test [11] deals with HEp-2. In words: Growth inhibition of human Hep2 cells at 50 uM after 48 hrs by sulpharhodamine B assay. The conditions noted are these: HEp-2, 48 h, read-out: GI. The method, boiled down: as §1
Test [12] relates to THP-1. In words: Growth inhibition of human THP1 cells at 50 uM after 48 hrs by sulpharhodamine B assay. The following applies: THP-1, 48 h, read-out: GI. The method, boiled down:
as §2

For test [13], the system named is A549. The test can be described thus: Growth inhibition of human A549 cells at 50 uM after 48 hrs by sulpharhodamine B assay. The following applies: A549, 48 h, read-out: GI. The method, boiled down: as §1
The subject of test [14] is IMR-32. The test can be described thus: Growth inhibition of human IMR32 cells at 50 uM after 48 hrs by sulpharhodamine B assay. The conditions noted are these: IMR-32, 48 h, read-out: GI. The method, boiled down: as §1
For test [15], the system named is MCF7. The test can be described thus: Growth inhibition of human MCF7 cells at 30 uM after 48 hrs by sulpharhodamine B assay. The conditions noted are these: MCF7, 48 h, read-out: GI. A digest of the protocol: as §1
In test [16] the test system is HEp-2. The test can be described thus: Growth inhibition of human Hep2 cells at 30 uM after 48 hrs by sulpharhodamine B assay. The conditions noted are these: HEp-2, 48 h, read-out: GI. The method, boiled down:
as §1

Turning to `CC(C)=CCC[C@@](C)(/C=C/c1ccc(N)cc1)/C=C/c1ccc(O)cc1`, the inhibition of growth at 50 µM in the test with MCF7 [1] turned out to be 48%; in the test on HeLa [6] it was 27%; in the test with PC-3 [8], 59%; in the test on OVCAR-5 [9] it was 16%; in the test on HEp-2 [11] it was 46%; with THP-1 [12] it was 51%. The inhibition of growth at 50 µM was 57% with A549 [13] and 28% with IMR-32 [14]. Also, the inhibition of growth at 30 µM with THP-1 [2] was 32%; with PC-3 [3] it was 15%; with A549 [4], 33%; in the test with HeLa [5] it was 5%; in the test with OVCAR-5 [7] it was 8%; in the test with IMR-32 [10], 14%. Besides, the results for the inhibition of growth at 30 µM with MCF7 [15] and in the test on HEp-2 [16] were 28% and 32%, respectively.

For the origin of these results see ChEMBL document CHEMBL1944511, “Bakuchiol derivatives as novel and potent cytotoxic agents: a report” (Eur J Med Chem, 2012).
